# High-throughput results from PubChem BioAssay.
# This is a sample that favours compounds with a hit; in the whole collection about 4.8% have one here.
# 697 NFkB inh: inhibitors of PMA/ionomycin-induced NF-kB reporter, 697 cells, primary screen, B-cell NF-kB inhibitor project, cell-based, luminescence, uHTS. 697 B-cell NF-kB luciferase reporter, 16 h. inhibition, % at 4 µM. 0.33% of 330,000 active. AID 435022, 2010; in the data active means inhibition above about 35%
# GPR7 antagonist: GPR7 receptor antagonists, primary screen, cell-based, fluorescence, single concentration; inhibition, % at 4.4 µM; GPR7-expressing cells, fluorescence antagonist assay; 1.1% of 290,000 active; AID 1861, 2009; in the data active means inhibition above about 16%, passing the limit was not always enough;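 further: cells stimulated with the agonist NPW; 0% = agonist with vehicle and 100% = vehicle without agonist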
# Target sequence (P48145 whole entry, looked up): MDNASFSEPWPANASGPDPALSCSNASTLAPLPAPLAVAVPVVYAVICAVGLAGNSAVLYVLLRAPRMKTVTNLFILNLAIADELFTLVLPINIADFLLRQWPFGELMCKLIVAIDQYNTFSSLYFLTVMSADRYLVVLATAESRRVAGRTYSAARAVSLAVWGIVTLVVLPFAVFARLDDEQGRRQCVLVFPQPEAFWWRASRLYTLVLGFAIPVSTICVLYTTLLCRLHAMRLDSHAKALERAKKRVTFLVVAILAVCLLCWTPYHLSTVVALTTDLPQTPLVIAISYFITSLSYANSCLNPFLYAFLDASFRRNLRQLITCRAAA
# HSF-1 act: HSF-1 activators, primary screen, NIH3T3-HGL cells, MG132 stress, luminescence, single point. NIH3T3-HGL HSF-1 luciferase reporter, 8 h; 100% = twice DMSO control signal. 1.7% of 300,000 active. activation, % at 9 µM;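 active means mean replicate activation of at least 50% with a set share of replicates each reaching 50%; inconclusive means only one of those two conditions met; inactive means mean below 50% and too few replicates reaching it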;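 further: 0% = median of the neutral control wells and 100% = twice that signal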
# Jurkat NFkB inh: inhibitors of induced NF-kB luciferase reporter, primary screen, TCR NF-kB activation inhibitor project, cell-based, luminescence, uHTS | 0.53% of 330,000 active | inhibition, % at 4 µM | Jurkat, PMA/ionomycin-induced NF-kB luciferase reporter; in the data active means inhibition above about 50%
# HSF1 inh: HSF1 inhibitors in luciferase reporter cells, primary screen, cell-based, NIH3T3, luminescence; activity change, negative = inhibition, % at 7.5 µM (by protocol); 0.77% of 300,000 active; NIH3T3-HGL HSE-luciferase, MG132-induced, luminescence 8 h; active compounds read low;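 active means more than half of replicate wells show activity change below -50%, luminescence cut by over half; inconclusive means some wells, but at most half, below -50%; inactive means no replicate well below -50%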;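 further: luciferase reports HSF-1 transcriptional activity via heat shock element; 0% = median of DMSO wells and -100% = zero luminescence signal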
# T cruzi repl: inhibitors of intracellular T. cruzi growth, primary screen, luminescence, NIH3T3 host cells. T. cruzi beta-gal in NIH3T3, 90 h. inhibition, % (concentration not given with the values). 1.4% of 300,000 active. AID 1885, 2009;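 active means mean inhibition across valid replicates above about 55%, limit read from the data; inconclusive means mean below that limit but half or more replicates reach it; inactive means mean below it, under half of replicates reach it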;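 further: signal also drops with host cell toxicity which is not excluded here; 0% = plate median of DMSO wells and 100% = zero luminescence signal; higher percent means less beta-gal luminescence so fewer parasites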
#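 System – NIH/3T3 host cells with β-galactosidase reporter T. cruzi · Doses – single 50 nL compound addition per well in DMSO · Reagent – 5000 T. cruzi trypomastigotes/well · Medium – Low-serum DMEM with 2% FBS · Timing – ≥90 h infection period, 3 h prior cell attachment · Evaluation – parasite load inhibition, % · Technique – GalScreen luminescence, 60 min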
# An asterisk follows results filed as active; ? = inconclusive; / = no result shown.
SMILES,697 NFkB inh,GPR7 antagonist,HSF-1 act,Jurkat NFkB inh,HSF1 inh,T cruzi repl
O=C(O)C1CCCCN1C(=O)c1ccc(S(=O)(=O)N2CCCC2)cc1 (stereo not given),-7,/,/,-5,/,/
Cc1ccc2nc(N/N=C\c3ccc([N+](=O)[O-])o3)nc(-c3ccccc3)c2c1,17,-4,1,19,15,80*
COc1ccc([C@@]23Oc4cc(OC)cc(OC)c4[C@]2(O)[C@H](O)[C@H](C(=O)N(C)C)[C@H]3c2ccccc2)cc1,/,/,88*,/,88*,/
NC(=O)c1ccsc1NC(=O)CSc1ccccc1F,-58,-5,58*,-15,22,-7
Cn1c(CNc2ccc(Cl)cc2)nc2ccccc21,-16,-20,15,-20,11,-3
Cc1ccc(C(=O)NCCc2nc3ccccc3[nH]2)cc1[N+](=O)[O-],12,-19,-33,-8,-17,58*
COc1ccc(CCN(Cc2cc3cccc(C)c3n3nnnc23)C(=O)c2ccncc2)cc1OC,-13,-8,-8,-5,-6,5
O=C(O)[C@@H]1CSC2c3ccccc3C(=O)N21 (stereo not given in full),-8,-3,-3,-9,-7,5
CC(C)COc1ccc(C(=O)NNC(=O)c2ccc(=O)[nH]c2)cc1,4,/,/,-5,/,/
CCn1c(=O)cc(SCC(=O)Nc2ccc(Cl)cc2)c2ccccc21,13,-11,97*,14,32,15
COc1cc(NC(=O)COC(=O)CSc2cc(C)ccc2C)c(C)cc1[N+](=O)[O-],-9,-10,-1,-18,-7,-34
C[C@@H]1COC(=O)[C@@H](CC(=O)OC(C)(C)C)C/C=C\C[C@@H](CC(=O)NCCO)C(=O)N1,5,/,/,-9,/,/
Cc1ccc(/C=N/N=C/c2ccc(C)s2)s1,-210,-11,78*,-137,36,0
COCCCNC(=O)C[C@H]1C[C@H](C(=O)N(C(C)C)C(C)C)[C@@]2(C)c3[nH]c4ccc(Cl)cc4c3CCN2C1=O,8,/,/,/,/,/
CCOC(=O)CC(NS(=O)(=O)c1ccc2[nH]cc(C(=O)O)c(=O)c2c1)c1ccc(OCC)c(OC)c1 (stereo not given),2,-7,88*,-1,45,-4
Cc1ccc(/C=N/Nc2ccnc3cc(Cl)ccc23)c(C)c1,-21,2,11,17,-8,68*
COc1ccc(CCNC(=O)C(C)n2nc(C)c3c(C)n(-c4ccc(C)cc4)nc3c2=O)c(OC)c1 (stereo not given),-16,5,2,25,0,13
COc1ccccc1Cn1c(/C=C/c2ccccc2)nc2ccccc21,-4,7,29,-5,12,31
CCCCn1c(N)c(N(CC(C)C)C(=O)c2ccc(S(=O)(=O)N3CCCCC3)cc2)c(=O)[nH]c1=O,24,/,-11,13,0,-7
Nc1ccccc1Nc1cc(-c2cccc(Cl)c2)nn1-c1ccccc1,-73,-1,0,-4,-10,57*
Cc1ccc(NC(=O)Nc2ccccc2)cc1[N+](=O)[O-],-25,25*,11,-56,5,21
CCc1cccc(C)c1NC(=O)CN(C)Cc1ccc(Br)cc1,2,3,8,10,9,16
Cc1ccc2c(c1)N(C)/C(=C/c1cccc[n+]1CCO)S2,-17,-14,-8,33,-7,?
CSc1ncccc1C(=O)OCC(=O)c1ccccc1Br,-12,-8,54*,14,7,-18
Cc1ccc(OCC(=O)Nc2sc3c(c2C#N)CC(C)(C)NC3(C)C)cc1,-8,1,-1,-16,-1,-11
SMILES,697 NFkB inh,GPR7 antagonist,HSF-1 act,Jurkat NFkB inh,HSF1 inh,T cruzi repl
O=C(CN(C(=O)CNC(=O)c1cccs1)c1cccc(F)c1)NC1CCCC1,-4,-11,-4,-1,-7,-11
CC1CCN(c2nc(N(C)c3ccccc3)nc(N)c2[N+](=O)[O-])CC1,-22,-17,67*,1,27,10
CCOC(=O)c1c(-c2ccc(C)o2)csc1NC(=O)CSc1nncs1,-11,4,95*,-14,80,20
CN(C)S(=O)(=O)c1ccc(-c2csnn2)s1,3,-6,-89,5,-86*,-12
OC(COCc1ccc(Cl)cc1)CN1CCCCC1 (stereo not given),-17,15,1,-19,0,8
CN(C)C(=O)CSc1nnc(Cc2ccccc2)n1CC1CCCO1 (stereo not given),2,1,5,-8,-3,-1
Cc1ccc(C2=NNC(C(O)C(O)C(O)C(C)O)S2)cc1 (stereo not given),-48,3,75*,-34,38,-2
Cc1cc(N2CCCC2)nc2ccc(NC(=S)NCCCN3CCC(C)CC3)cc12,-8,-10,54*,17,14,60*
Fc1ccc(OCCCCCn2ccnc2)cc1,-17,0,24,0,6,55*
COC(=O)c1c(C)[nH]c(C(=O)/C=C/c2ccccc2F)c1C,-207,-18,66*,-142,27,0
COc1cc(OC)c(-c2nc(-c3ccncc3)no2)cc1OC,25,-17,10,9,0,-4
Cc1onc(-c2c(Cl)cccc2Cl)c1C(=O)N(C)Cc1ccccc1,-73,1,-9,15,5,8
CCCCN(C(=O)c1cccc(S(=O)(=O)N2CC(C)OC(C)C2)c1)c1c(N)n(CC(C)C)c(=O)[nH]c1=O (stereo not given),-27,-3,-4,8,-8,-5
C=C(C)C1CC=C(CN2CCN(Cc3ccccc3)CC2)CC1 (stereo not given),-27,0,-20,-13,-2,57*
COc1ccc(OC(C)C(=O)N2CCC(C)CC2)cc1 (stereo not given),12,9,-73,-2,-66*,-9
CCc1ccc2c(c1)C1(NN=C(c3ccc(C)cc3)S1)C(=O)N2 (stereo not given),-17,-1,-16,-6,-15,?
O=C(/C=C/c1ccc2c(c1)OCO2)Nc1nncs1,9,-5,53*,-13,22,3
C=CCc1cc(Cl)ccc1OCCCn1ccnc1,-32,-13,5,-8,-3,57*
CC(C)(C)Cc1nnc(NC(=O)c2ccc3c(c2)OCO3)s1,-156,3,58*,-81,26,-8
Cc1ccc(S(=O)(=O)Nc2nnc(CC(C)(C)C)s2)cc1,0,-1,3,-6,2,-1
N#C/C(=C/Nc1ccccc1)c1ccsc1,-21,-15,17,-22,9,0
COc1ccc(N2CCN(c3ncnc4c3[nH]c3ccccc34)CC2)cc1,11,8,-2,30,4,7
